core dimer inh – HCV core protein dimerization inhibition | TR-FRET GST/Flag-core106 dimerization, 1536-well | inhibition, % at 5 µM | actives 0.33% (n = 300,000);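 active = inhibition above the mean of all tested compounds plus 3 SD, set per screening campaign, cut at about 45% in these data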
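Assay system: GST-tagged and Flag-tagged HCV core protein residues 1-106 / Times: compound-protein-antibody incubation 4 h at 22.5 °C / Signal: time-resolved FRET, ex 340 nm, em 617 and 671 nm / Evaluation: % inhibition based on acceptor/donor emission ratio / Benchmarks: wells lacking GST-core106 and wells with excess unlabelled core106 / Repeats: singlicate, one well per compound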
LEDGF integ inh – blocks HIV-1 LEDGF/p75-dependent DNA integration | TR-FRET IN-LEDGF/p75 DNA integration, Eu/Cy5 | inhibition, % at 3.7 µM | actives 0.64% (n = 370,000);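 active = inhibition above the screen-wide mean plus 3 SD, cut at about 13% in these data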;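 note: signal is the Cy5 over europium emission ratio at 671 and 618 nm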
UHRF1 MBD2 ctr – human UHRF1 methylated DNA binding inhibitors; actives 0.75% (n = 370,000); Q96T88; inhibition, % at 4.4 µM; UHRF1 binding to methylated oligo, TR-FRET; AID 687016; in the data active = inhibition above about 21%;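 note: UHRF1 SRA domain binding a hemimethylated CpG hairpin DNA probe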
MBD2 inh – blocks human MBD2 binding to methylated DNA. Q9UBB5. TR-FRET, MBD2 binding to methylated oligonucleotide. inhibition, % at 4.4 µM. actives 0.31% (n = 370,000). AID 686964; in the data active = inhibition above about 13%
TDP2 absorb – blocks human TDP2 phosphodiesterase activity. recombinant TDP2, T5PNP hydrolysis, p-nitrophenol absorbance 415 nm. inhibition, % at 12.8 µM. actives 0.34% (n = 370,000);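 active = inhibition above the mean of all tested compounds plus 3 SD, set per campaign, cut at about 25% in these data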
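Test system: human TDP2 enzyme; Input: 120 nM TDP2 per well; Buffer or medium: Mg2+-containing Tris-HCl buffer, pH 7.5; Reagent: 5 mM T5PNP; Dosing: 12.8 µM single point, 1% DMSO; Incubation: reaction 2 h, 37 °C; Detection: p-Nitrophenol epi absorbance; Read-out: % inhibition relative to enzyme-containing and enzyme-free wells; Replicates: single well per compound.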
Large screens that a line does not name were inactive. Shown are actives, neighbours in structure and some others; about 1.8% of the full set was active somewhere.

C=CCn1c(CSc2ccccc2[N+](=O)[O-])n[nH]c1=S	core dimer inh 65
C=CCn1c(CNS(=O)(=O)c2ccc(F)cc2)n[nH]c1=S	UHRF1 MBD2 ctr 42
CC1CCCCC1NC(=O)COC(=O)c1c2c(nc3ccccc13)/C(=C/c1ccco1)CC2 (configuration not stated)	core dimer inh 97
Cc1cccc(-c2cccc3c4c([nH]c23)[C@@H]2C[C@H]3[C@@H](CN2CC4)[C@H](C)ON3C)c1	none (no result: core dimer inh)
N/C(=N\OC(=O)/C=C/c1ccccc1Cl)c1ccccn1	none
Cc1nnc(NC(=O)COc2ccc3c(C)cc(=O)oc3c2)s1	core dimer inh 79
COc1ccc(-c2c(C)sc(NC(=O)c3ccnn3C)c2C#N)cc1	core dimer inh 70.6
CC(=O)N1CCN(CC(=O)Nc2ccc3c(c2)CCC3)CC1	none
CC(=O)c1ccc(N(C(=O)CNC(=O)c2ccco2)C(C(=O)NC2CCCC2)c2ccc(C)o2)cc1 (configuration not stated)	none
COC(=O)C1CN(Cc2ccc(F)cc2)CCS(=O)(=O)N1Cc1ccc(C)cc1 (configuration not stated)	none (no result: core dimer inh)
COC(=O)[C@H](CC(C)C)N1Cc2nnn(Cc3ccccc3)c2-c2ccccc2S1(=O)=O	none (no result: core dimer inh)
COc1ccc(Nc2cccc3ccccc23)cc1	UHRF1 MBD2 ctr 21.3
Cc1ccc(S(=O)(=O)NC(=O)Nc2ccc(N(C)C)cc2)cc1	LEDGF integ inh 26
COc1ccc(C=C(C#N)C(=O)c2ccccc2)cc1	none (no result: core dimer inh)
O=C(Nc1ccccc1F)c1ccn[nH]1	UHRF1 MBD2 ctr 74.9
Brc1ccccc1Cn1nnc(-c2ccc(N3CCOCC3)cc2)n1	none (no result: core dimer inh)
O=C(CN1CCCC1)Nc1cccc(Cl)c1	none
O=C(NNC(=O)c1cc(-c2cccnc2)nc2ccccc12)Nc1ccc(Cl)cc1	none
CC[C@H](CCCc1ccc(OC)cc1)CCC(=O)N(c1ccccc1)c1ccccc1	none (no result: core dimer inh)
O=C(CN1CCCCCCC1)Nc1cc(Cl)cc(Cl)c1	UHRF1 MBD2 ctr 57
CC(C)(C)OC(=O)C[C@@H]1C/C=C\C[C@@H](CC(=O)NCCO)C(=O)NCCOC1=O	LEDGF integ inh 18 (no result: core dimer inh)
CCNC(=O)COC(=O)/C=C/c1cccc([N+](=O)[O-])c1	none
C=CCn1c(SCC(N)=O)nnc1-c1cnccn1	UHRF1 MBD2 ctr 74
COc1ccc(-c2ccc3c(n2)CCCN3Cc2ccccc2C(F)(F)F)cc1	none (no result: core dimer inh)
CCOC(=O)C1=CN(Cc2cccc(F)c2)S(=O)(=O)N(CC)C1c1ccc(Br)cc1F (configuration not stated)	UHRF1 MBD2 ctr 21.2 (no result: core dimer inh)
COCCNC(=O)C(c1ccc(F)cc1)N(C(=O)CCC(=O)Nc1nccs1)c1ccc(C)cc1 (configuration not stated)	UHRF1 MBD2 ctr 20.8
COc1ccccc1OCC(=O)Nc1oc(-c2ccccc2)c(-c2ccccc2)c1C#N	none
Cc1ccc(S(=O)(=O)N2CCCC2C(c2ccccc2O)c2cn(C)c3ccccc23)cc1 (configuration not stated)	none (no result: core dimer inh)
CCCN1CCS(=O)(=O)N(Cc2cn(Cc3ccc(F)cc3)nn2)C(C(=O)OC)C1 (configuration not stated)	none (no result: core dimer inh)
COCCCNC(=S)N(Cc1ccccc1)Cc1nc2ccccc2c(=O)[nH]1	none
COc1ccc(F)cc1S(=O)(=O)NCC(=O)NCc1cc(=O)n(C)c(=O)n1C	none
CC(=O)Nc1ccc(C(=O)NCCc2ccccc2)cc1	UHRF1 MBD2 ctr 21.1
CC(=O)c1ccc(S(=O)(=O)NC2CCSc3ccccc32)cc1 (configuration not stated)	none
COc1cccc(N2CC(O)=C(c3nc4ccccc4s3)C2=N)c1	UHRF1 MBD2 ctr 22.8
Cc1cccc(C)c1NC(=O)C1c2ccccc2OCC(=O)N1CC(F)(F)F (configuration not stated)	none (no result: core dimer inh)
O=C(Nc1ccc2c(c1)OCO2)c1ccccc1	none
O=C(Cc1nnc(NC(=O)c2ccccc2)s1)N/N=C/c1ccc(O)cc1	none
CC1=NN(c2ccccc2)C(=O)/C1=C/c1ccc(Cl)cc1	TDP2 absorb 70.6 (no result: core dimer inh)
FC(F)(F)c1ccccc1NC(=S)OC1CCC12CCC(c1ccccc1)CC2 (configuration not stated)	none (no result: core dimer inh)
CC1(C)CC(=O)N(CC(=O)N2CCN(c3cccc(C(F)(F)F)c3)CC2)c2ccccc2S1(=O)=O	none (no result: core dimer inh)
CC(=O)c1ccc(S(=O)(=O)Nc2cccc(-n3cnnn3)c2)cc1	UHRF1 MBD2 ctr 40
CC1=NN(c2ccccc2)C(=O)/C1=C/c1ccc[nH]1	none
C[C@@H]1O[C@@H](n2c3ccc(Cl)cc3c3ccc4c5cc(Cl)ccc5[nH]c4c32)[C@H](O)[C@H](O)[C@H]1O	none (no result: core dimer inh)
CC(=O)c1cc(-c2ccccc2)n(CC(=O)NCc2ccc(F)cc2)c1C	none (no result: core dimer inh)
COc1ccccc1NC(=O)c1cccc(S(=O)(=O)N2CCOCC2)c1	none
Cc1ccc(N2C(=O)C3C(C2=O)C(C(=O)c2ccc(Cl)cc2)N2CCCC32)cc1 (configuration not stated)	core dimer inh 61.8
Cc1ccc(C(C)C)c(OCC(=O)NS(=O)(=O)c2ccc(Cl)cc2)c1	none
O=C(Nc1ccc2nc(-c3ccco3)c(-c3ccco3)nc2c1)N1CCN(c2ccccn2)CC1	LEDGF integ inh 23.8
COc1ccccc1CNC(=O)c1ccc(CS(=O)(=O)c2ccccc2C)o1	none
N#Cc1ccsc1NC(=O)COC(=O)CCCSc1nc2ccccc2s1	UHRF1 MBD2 ctr 75.1
CCCCn1c(=O)[nH]c2nc3cc(NC(C)=O)ccc3nc2c1=O	UHRF1 MBD2 ctr 44.7
COc1ccc(/C=c2\s/c(=C(/C#N)C(=O)NCc3ccco3)n(-c3ccccc3)c2=O)cc1	core dimer inh 58
COc1ccc(C(=O)OCC(=O)c2ccc3c(c2)NC(=O)CO3)cc1OC	UHRF1 MBD2 ctr 58 (no result: core dimer inh)
COC(=O)C1=CC(=O)C=C(OC)[C@@]12Oc1cc(C)cc(OC)c1C2=O	none (no result: core dimer inh)
Cc1cccc(N=Cc2cc3c(cc2[N+](=O)[O-])OCO3)c1	LEDGF integ inh 14.3
CC(=O)c1cc(C#N)c(N2CCOCC2)nc1C	UHRF1 MBD2 ctr 34.1
O=C(CCc1ccccc1)N[C@H]1[C@H](OC(=O)c2ccco2)CCC[C@]12C(=O)N(Cc1ccccc1)c1ccccc12	none (no result: core dimer inh)
COCc1c(C(=O)N/N=C/c2ccc(C)o2)nnn1-c1nonc1N	UHRF1 MBD2 ctr 25
O=c1oc2ccccc2nc1/C=C(O)/C=C\c1ccccc1	core dimer inh 50
O=C(N/N=C\c1cn(-c2ccccc2)nc1-c1ccccc1)c1ccc(Br)o1	none
Nc1c(S(=O)(=O)c2cccc(Cl)c2)c2nc3ccccc3nc2n1/N=C/c1ccc(O)c(O)c1	core dimer inh 70.6 (no result: LEDGF integ inh, UHRF1 MBD2 ctr, MBD2 inh, TDP2 absorb)

Compound activity from PubChem BioAssay.
